Molecules are shown by their SMILES.

The subject of experiment [1] is HT-29. Briefly: Cytotoxicity against human HT-29 cells assessed as cell viability at 100 uM after 72 hrs by MTS assay. The following applies: HT-29, 72 h.
The subject of experiment [2] is HepG2. Briefly: Cytotoxicity against human HepG2 cells assessed as cell viability at 25 uM after 24 hrs by MTS assay. In kind it is functional. The following applies: HepG2, 24 h, read-out: Activity.
Experiment [3] relates to HT-29. Description: Cytotoxicity against human HT-29 cells assessed as cell viability at 25 uM after 72 hrs by MTS assay. Particulars: HT-29, 72 h. For orientation: Tetrazolium dyes change colour on reduction, which living cells bring about.
Experiment [4] relates to HepG2. Description: Cytotoxicity against human HepG2 cells assessed as cell viability at 100 uM after 72 hrs by MTS assay. Particulars: HepG2, 72 h.
Experiment [5] concerns MCF7. Briefly: Cytotoxicity against human MCF7 cells assessed as cell viability at 100 uM after 72 hrs by MTS assay. Particulars: MCF7, 72 h.
Experiment [6] concerns MCF7. Briefly: Cytotoxicity against human MCF7 cells assessed as cell viability at 25 uM after 72 hrs by MTS assay. The following applies: MCF7, 72 h.
For experiment [7], the system named is MCF7. Briefly: Cytotoxicity against human MCF7 cells at 25 uM after 72 hrs by MTS assay.
Experiment [8] deals with HT-29. Briefly: Cytotoxicity against human HT-29 cells at 25 uM after 72 hrs by MTS assay.
Experiment [9] can be described thus: Cytotoxicity against mouse NIH/3T3 cells after 3 days by MTS assay. The class given is cell-based. The following applies: NIH3T3, 72 h. In outline: (§1)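 Non-tumour cells were CRL-7761 human skin, Vero monkey kidney (DMEM high glucose, 5% FBS, 10 mM HEPES) and NIH/3T3 mouse (DMEM, 10% calf serum). Cells were seeded, left 24 h, then switched to serum-free DMEM-F12 with albumin, transferrin and insulin, with or without compound. Exposure was 3 days at 37 °C.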

For experiment [10], the system named is MCF7. Briefly: Cytotoxicity against human MCF7 cells after 72 hrs by MTS assay. The following applies: MCF7, 72 h.
Experiment [11] deals with Nucleic Acid. Briefly: Binding affinity to DNA by ethidium bromide staining-based FID assay. Further details: concentration or dose not given beside the values.
For experiment [12], the system named is HepG2. Briefly: Cytotoxicity against human HepG2 cells after 72 hrs by MTS assay. The following applies: HepG2, 72 h.
A short description of experiment [13]: Cytotoxicity against human CRL7761 cells after 3 days by MTS assay. The following applies: 72 h. In kind it is cell-based. A digest of the protocol: as §1
Experiment [14] concerns the target DNA topoisomerase 2-alpha (Homo sapiens) (UniProt P11388). Description: Inhibition of human recombinant DNA topoisomerase 2alpha-mediated DNA cleavage assessed as decrease in relaxation of supercoiled plasmid substrate DNA at 100 uM after 30 mins by agarose gel electrophoresis.
In experiment [15] the test system is HT-29. Briefly: Cytotoxicity against human HT-29 cells after 72 hrs by MTS assay. Particulars: HT-29, 72 h.
In experiment [16] the test system is Vero. Briefly: Cytotoxicity against african green monkey Vero cells after 3 days by MTS assay. The following applies: Chlorocebus sabaeus, 72 h. In kind it is cell-based. In outline: as §1
The subject of experiment [17] is HepG2. Briefly: Cytotoxicity against human HepG2 cells at 25 uM after 72 hrs by MTS assay.
The target of experiment [18] is T1, DNA topoisomerase 1 (Homo sapiens) (UniProt P11387).
T1 sequence (whole entry): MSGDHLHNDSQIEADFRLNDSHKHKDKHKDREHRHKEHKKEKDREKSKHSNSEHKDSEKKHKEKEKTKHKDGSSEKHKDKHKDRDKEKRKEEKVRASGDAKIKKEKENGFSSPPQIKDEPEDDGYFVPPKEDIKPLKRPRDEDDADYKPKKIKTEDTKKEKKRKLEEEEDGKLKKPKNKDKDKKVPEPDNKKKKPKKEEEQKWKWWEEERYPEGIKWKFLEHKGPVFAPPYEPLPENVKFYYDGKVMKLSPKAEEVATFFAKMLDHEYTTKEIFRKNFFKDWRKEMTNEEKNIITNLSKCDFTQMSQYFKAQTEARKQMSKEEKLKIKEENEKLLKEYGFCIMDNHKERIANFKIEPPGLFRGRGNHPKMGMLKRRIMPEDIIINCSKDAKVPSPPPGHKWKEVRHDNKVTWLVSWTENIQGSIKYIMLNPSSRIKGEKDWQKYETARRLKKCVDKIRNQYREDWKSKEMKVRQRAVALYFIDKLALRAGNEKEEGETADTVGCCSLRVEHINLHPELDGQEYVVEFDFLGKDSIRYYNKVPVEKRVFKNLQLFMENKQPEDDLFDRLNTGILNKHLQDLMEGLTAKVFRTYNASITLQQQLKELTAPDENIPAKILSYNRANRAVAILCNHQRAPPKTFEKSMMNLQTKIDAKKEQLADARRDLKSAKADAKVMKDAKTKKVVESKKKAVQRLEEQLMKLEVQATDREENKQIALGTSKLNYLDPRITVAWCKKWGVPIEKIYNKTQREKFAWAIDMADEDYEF
Briefly: Inhibition of human recombinant DNA topoisomerase 1-mediated DNA cleavage assessed as decrease in relaxation of supercoiled plasmid substrate DNA at 100 uM after 30 mins by agarose gel electrophoresis.

Chain of DNA topoisomerase 2-alpha (Homo sapiens) (P11388 whole entry): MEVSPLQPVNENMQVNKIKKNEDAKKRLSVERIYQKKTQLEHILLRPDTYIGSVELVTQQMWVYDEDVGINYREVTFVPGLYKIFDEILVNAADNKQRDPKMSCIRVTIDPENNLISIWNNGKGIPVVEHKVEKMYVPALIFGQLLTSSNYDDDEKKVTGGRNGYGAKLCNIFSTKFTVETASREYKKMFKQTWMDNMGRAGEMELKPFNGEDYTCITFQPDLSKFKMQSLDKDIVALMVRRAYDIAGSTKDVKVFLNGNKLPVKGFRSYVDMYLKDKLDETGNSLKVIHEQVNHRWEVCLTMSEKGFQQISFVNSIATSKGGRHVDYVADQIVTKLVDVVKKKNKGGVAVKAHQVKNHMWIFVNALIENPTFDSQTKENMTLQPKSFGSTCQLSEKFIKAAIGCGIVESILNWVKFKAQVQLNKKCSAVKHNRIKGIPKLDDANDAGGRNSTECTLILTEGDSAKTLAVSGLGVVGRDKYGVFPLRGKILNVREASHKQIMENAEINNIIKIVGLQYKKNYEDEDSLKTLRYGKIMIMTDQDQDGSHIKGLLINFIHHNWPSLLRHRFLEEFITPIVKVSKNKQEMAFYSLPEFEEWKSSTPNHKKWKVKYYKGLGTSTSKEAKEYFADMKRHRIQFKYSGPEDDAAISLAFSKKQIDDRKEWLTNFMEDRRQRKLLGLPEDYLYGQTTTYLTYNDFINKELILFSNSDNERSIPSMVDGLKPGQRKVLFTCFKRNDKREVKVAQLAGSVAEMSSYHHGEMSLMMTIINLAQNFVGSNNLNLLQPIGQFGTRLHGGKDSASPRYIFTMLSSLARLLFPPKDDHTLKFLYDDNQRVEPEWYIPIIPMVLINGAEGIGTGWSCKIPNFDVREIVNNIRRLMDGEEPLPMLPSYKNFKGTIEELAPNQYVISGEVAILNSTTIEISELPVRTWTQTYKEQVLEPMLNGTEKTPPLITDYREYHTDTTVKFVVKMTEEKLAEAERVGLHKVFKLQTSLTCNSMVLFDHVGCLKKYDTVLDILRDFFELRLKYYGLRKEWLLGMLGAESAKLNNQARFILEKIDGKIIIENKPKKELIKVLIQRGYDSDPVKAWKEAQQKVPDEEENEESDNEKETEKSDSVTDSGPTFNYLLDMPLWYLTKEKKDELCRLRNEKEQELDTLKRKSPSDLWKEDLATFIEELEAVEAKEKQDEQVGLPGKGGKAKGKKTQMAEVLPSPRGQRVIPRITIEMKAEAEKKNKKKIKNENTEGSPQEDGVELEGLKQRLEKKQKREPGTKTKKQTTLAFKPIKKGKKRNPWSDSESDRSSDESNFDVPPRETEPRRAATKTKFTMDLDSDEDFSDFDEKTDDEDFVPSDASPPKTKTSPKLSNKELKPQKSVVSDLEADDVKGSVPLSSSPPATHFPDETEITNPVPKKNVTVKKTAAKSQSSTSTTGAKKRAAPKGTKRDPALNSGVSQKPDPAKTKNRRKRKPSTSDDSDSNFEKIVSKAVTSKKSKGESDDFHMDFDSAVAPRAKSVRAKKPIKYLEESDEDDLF

On to `OCC#Cc1c(-c2ccccc2)sc2ccccc12`, for which the viability at 100 µM in experiment [1] was 8%; in experiment [4], 17%; in experiment [5], 37%. For the same compound, the viability at 25 µM in experiment [2] was 97%; in experiment [3] it was 68%; in experiment [6], 90%.
Take `OCC#Cc1c(-c2ccccc2)oc2ccccc12`: the viability at 100 µM was under 1% in [1], under 1% in experiment [4] and 2% in experiment [5]. The viability at 25 µM in experiment [2] amounted to 88%; in experiment [3], 86%; in experiment [6], 86%.
As to `Ic1c(-c2ccccc2)oc2ccccc12`, the figures for the viability at 100 µM in experiment [1], in experiment [4] and in experiment [5] were 97%, 84% and 128%, respectively.
For orientation: IC50 means the point on the concentration scale where inhibition reaches its midpoint. The term inhibition denotes the change of the read-out against control, counted positive when it falls. In the case of `C[C@@H]1O[C@@H](OCC#Cc2c(-c3ccccc3)oc3ccccc23)CC[C@@H]1N`, the Activity amounted to 100% in experiment [7], 100% in [8], 68.5% in [11] and 100% in experiment [17]. The IC50 in [9] is 3.7 µM; in experiment [10] it was 10.3 µM; in experiment [12], 7.9 µM; in [13], over 25 µM; in experiment [15], 6.5 µM; in experiment [16], 10.9 µM. Also, the viability at 25 µM in experiment [2], in experiment [3] and in experiment [6] was under 1% each time. For the same compound, the values for the inhibition in [14] and in experiment [18] were 0% and 20.2%, respectively.
`C[C@@H]1O[C@@H](OCC#Cc2c(-c3ccccc3)[nH]c3ccccc23)CC[C@@H]1N`: the Activity in experiment [7] turned out to be 100%; in experiment [8] it was 100%; in experiment [11] it was 78.4%; in [17], 100%. The IC50 was found to be 14.7 µM in [9]; 10.8 µM in experiment [10]; 11.4 µM in experiment [12]; 24 µM in experiment [13]; 9.2 µM in [15]; 20.5 µM in experiment [16]. In addition, the viability at 25 µM in [2], in [3] and in experiment [6] was under 1% throughout. In addition, the inhibition turned out to be 39.5% in experiment [14] and 4% in experiment [18].
Regarding `c1ccc(-c2cc3ccccc3[nH]2)cc1` [2-PHENYL-1H-INDOLE], the results for the viability at 100 µM in experiment [1], in experiment [4] and in experiment [5] were 75%, 71% and 72%, respectively.
The corresponding values for `c1ccc(-c2cc3ccccc3o2)cc1` are 80%, 88% and 107%.
For the compound `C[C@@H]1O[C@@H](OCC#Cc2c(-c3ccccc3)sc3ccccc23)C[C@H](N)[C@H]1O`, the Activity in [7] was 100%; in experiment [8] it was 100%; in experiment [11], 73.6%; in [17], 100%. Also, the values for the viability at 25 µM in experiment [2], in experiment [3] and in experiment [6] were 2%, under 1% and 2%, respectively. For the same compound, the IC50 is 15.8 µM in experiment [10], 17.2 µM in experiment [12] and 10.9 µM in experiment [15]. Besides, the values for the inhibition in experiment [14] and in [18] were 22.2% and 32.2%, respectively.
Turning to `C[C@@H]1O[C@@H](OCC#Cc2c(-c3ccccc3)[nH]c3ccccc23)C[C@H](N)[C@@H]1O`, the Activity amounted to 100% in experiment [7], 100% in [8], 76.7% in experiment [11] and 100% in experiment [17]. Also, the viability at 25 µM in experiment [2], in [3] and in [6] was under 1% throughout. Also, the half-inhibitory concentration (IC50) in experiment [10] stood at 15.9 µM; in [12], 12.9 µM; in experiment [15] it was 14 µM. The inhibition stood at 7.1% in [14] and 8.8% in [18].
Consider `C[C@@H]1O[C@@H](OCC#Cc2c(-c3ccccc3)sc3ccccc23)CC[C@@H]1N`, for which the Activity came out at 100% in experiment [7], 100% in [8], 79.9% in experiment [11] and 100% in experiment [17]. The half-inhibitory concentration (IC50) was 9.8 µM in experiment [9]; 7.1 µM in [10]; 8.8 µM in [12]; over 25 µM in experiment [13]; 5.9 µM in [15]; 18.1 µM in [16]. For the same compound, the viability at 25 µM in [2], in [3] and in experiment [6] was under 1% each time. Also, the inhibition in experiment [14] was determined as 16.4%; in [18], 7.9%.
With `c1ccc(-c2cc3ccccc3s2)cc1`, the viability at 100 µM in experiment [1] was found to be 81%; in [4] it was 88%; in [5], 113%.
The corresponding values for `Cc1ccc(S(=O)(=O)n2c(-c3ccccc3)c(I)c3ccccc32)cc1` are 82%, 90% and 114%.
Take `Ic1c(-c2ccccc2)[nH]c2ccccc12`: the viability at 100 µM in experiment [1] was found to be 91%; in experiment [4], 91%; in [5] it was 103%.
Take `C#CCO[C@H]1C[C@H](N)[C@H](O)[C@H](C)O1`: the viability at 100 µM is 96% in experiment [1], 101% in experiment [4] and 109% in experiment [5].
For the compound `Cc1ccc(S(=O)(=O)n2c(-c3ccccc3)c(C#CCO)c3ccccc32)cc1`, the Activity in experiment [7], in experiment [8] and in experiment [17] was 100% in each case. In addition, the results for the viability at 100 µM in experiment [1], in experiment [4] and in experiment [5] were 9%, 37% and 55%, respectively. The viability at 25 µM was 58% in experiment [2], 26% in [3] and 87% in [6].
Consider `Cc1ccc(S(=O)(=O)n2c(-c3ccccc3)cc3ccccc32)cc1`, for which the viability at 100 µM in experiment [1] is 12%; in [4], 37%; in experiment [5] it was 71%. For the same compound, the viability at 25 µM in experiment [2] came to 54%; in experiment [3] it was 39%.
As for `C#CCO[C@H]1C[C@H](N)[C@@H](O)[C@H](C)O1`, the results for the viability at 100 µM in [1], in [4] and in experiment [5] were 91%, 105% and 123%, respectively.
The corresponding values for `C#CCO[C@H]1CC[C@H](N)[C@H](C)O1` are 99%, 112% and 107%.
With `OCC#Cc1c(-c2ccccc2)[nH]c2ccccc12`, the Activity in experiment [7], in experiment [8] and in experiment [17] was 100% throughout. The viability at 100 µM in [1] amounted to 79%; in experiment [4] it was 87%; in experiment [5], 109%. For the same compound, the figures for the viability at 25 µM in experiment [2], in [3] and in experiment [6] were 87%, 81% and 121%, respectively.

These data come from ChEMBL document CHEMBL1641417, “Cytotoxicity and topoisomerase I/II inhibition of glycosylated 2-phenyl-indoles, 2-phenyl-benzo[b]thiophenes and 2-phenyl-benzo[b]furans” (Bioorg Med Chem, 2011).
